In ChEMBL document CHEMBL3244096, “Modifications of primaquine as antimalarials. 1. 5-Phenoxy derivatives of primaquine” (J Med Chem, 1977):
Active and inactive are the calls of the source.

Experiments:
Plasmodium cynomolgi [1] = assay: Antimalarial activity against sporozoite stage of Plasmodium cynomolgi infected in rhesus monkey assessed as radical curative activity at 0.125 mg/kg measured for 90 days; type: functional, organism-based; design: dose 0.125 mg/kg
Summary of the method: (§1)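 Rhesus monkeys infected by sporozoite inoculation of Plasmodium cynomolgi and dosed at the mg/kg levels given. Results are recorded as cures per number of animals, or as the day of relapse. An animal with no relapse within 90 days is counted as cured.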

Plasmodium cynomolgi [2] = assay: Antimalarial activity against sporozoite stage of Plasmodium cynomolgi infected in rhesus monkey assessed as radical curative activity at 0.75 mg/kg measured for 90 days; type: functional, organism-based; design: dose 0.75 mg/kg; summary of the method: as §1
Plasmodium cynomolgi [3] = assay: Antimalarial activity against sporozoite stage of Plasmodium cynomolgi infected in rhesus monkey assessed as radical curative activity at 0.5 mg/kg measured for 90 days; type: functional, organism-based; design: dose 0.5 mg/kg; summary of the method: as §1
Plasmodium cynomolgi [4] = assay: Antimalarial activity against sporozoite stage of Plasmodium cynomolgi infected in rhesus monkey assessed as radical curative activity at 10 mg/kg measured for 90 days; type: functional, organism-based; design: dose 10 mg/kg; summary of the method: as §1
Plasmodium cynomolgi [5] = assay: Antimalarial activity against sporozoite stage of Plasmodium cynomolgi infected in rhesus monkey assessed as radical curative activity at 0.25 mg/kg measured for 90 days; type: functional, organism-based; design: dose 0.25 mg/kg; summary of the method: as §1
Plasmodium cynomolgi [6] = assay: Antimalarial activity against sporozoite stage of Plasmodium cynomolgi infected in rhesus monkey assessed as radical curative activity at 1 mg/kg measured for 90 days; type: functional, organism-based; design: dose 1 mg/kg; summary of the method: as §1
Plasmodium berghei [7] = assay: Antimalarial activity against blood schizont stage of Plasmodium berghei infected in mouse assessed as mean survival days of host at 80 mg/kg (reference value: 6.1 days); type: functional
Plasmodium berghei [8] = assay: Antimalarial activity against blood schizont stage of Plasmodium berghei infected in mouse assessed as mean survival days of host at 20 mg/kg (reference value: 6.1 days); type: functional
Plasmodium berghei [9] = assay: Antimalarial activity against blood schizont stage of Plasmodium berghei infected in mouse assessed as mean survival days of host at 40 mg/kg (reference value: 6.1 days); type: functional
Plasmodium berghei [10] = assay: Antimalarial activity against blood schizont stage of Plasmodium berghei infected in mouse assessed as mean survival days of host at 320 mg/kg (reference value: 6.1 days); type: functional
Plasmodium berghei [11] = assay: Antimalarial activity against blood schizont stage of Plasmodium berghei infected in mouse assessed as mean survival days of host at 160 mg/kg (reference value: 6.1 days); type: functional
Plasmodium berghei [12] = assay: Antimalarial activity against blood schizont stage of Plasmodium berghei infected in mouse assessed as complete disease cure at 320 mg/kg measured 60 days post infection infection; type: functional, organism-based; design: dose 320 mg/kg
Summary of the method: (§2)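 Mice infected with blood-stage Plasmodium berghei, five animals per group, following the Osdene et al. method. Cures are the number of mice alive 60 days after infection. Deaths before day 6 are scored as toxic. Activity is read as the increase in mean survival time over untreated controls, and a group counts as active when its MST exceeds twice the control MST.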

Plasmodium berghei [13] = assay: Antimalarial activity against blood schizont stage of Plasmodium berghei infected in mouse assessed as complete disease cure at 640 mg/kg measured 60 days post infection infection; type: functional, organism-based; design: dose 640 mg/kg; summary of the method: as §2
Plasmodium berghei [14] = assay: Antimalarial activity against blood schizont stage of Plasmodium berghei infected in mouse assessed as mean survival days of host at 640 mg/kg (reference value: 6.1 days); type: functional
Mus musculus [15] = assay: Toxicity in mouse infected with blood schizont stage of Plasmodium berghei assessed as mortality at 320 mg/kg measured prior to 6th day; type: organism-based; design: dose 320 mg/kg; conditions: in vivo
Summary of the method: (§3)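 In P. berghei-infected mice, five per group, deaths occurring before day 6 after infection are recorded as drug-toxic deaths.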

Mus musculus [16] = assay: Toxicity in mouse infected with blood schizont stage of Plasmodium berghei assessed as mortality at 640 mg/kg measured prior to 6th day; type: organism-based; design: dose 640 mg/kg; conditions: in vivo; summary of the method: as §3
Mus musculus [17] = assay: Toxicity in mouse infected with blood schizont stage of Plasmodium berghei assessed as mortality at 160 mg/kg measured prior to 6th day; type: organism-based; design: dose 160 mg/kg; conditions: in vivo; summary of the method: as §3

## COc1cc(NC(C)CCCN)c2ncccc2c1Oc1ccc(NC(C)=O)cc1 (configuration not stated)
Plasmodium cynomolgi [1]
  Activity: inactive
Plasmodium cynomolgi [2]
  Activity: inactive
Plasmodium cynomolgi [3]
  Activity: inactive
Plasmodium cynomolgi [4]
  Activity: inactive
Plasmodium cynomolgi [5]
  Activity: inactive
Plasmodium cynomolgi [6]
  Activity: inactive

## COc1cc(NC(C)CCCN)c2ncccc2c1Oc1ccc(Cl)cc1 (configuration not stated)
Plasmodium berghei [7]
  Survival: 5.5 days
Plasmodium berghei [8]
  Survival: 0.7 days
Plasmodium berghei [9]
  Survival: 4.7 days
Plasmodium berghei [10]
  Survival: 8.1 days
Plasmodium berghei [11]
  Survival: 7.1 days
Plasmodium cynomolgi [3]
  Activity: Active
Plasmodium cynomolgi [4]
  Activity: Active
Plasmodium cynomolgi [5]
  Activity: inactive
Plasmodium cynomolgi [6]
  Activity: Active

## COc1cc(NC(C)CCCN)c2ncccc2c1Oc1ccc(F)cc1.O.O=C(O)CC(O)(CC(=O)O)C(=O)O (configuration not stated)
Plasmodium berghei [7]
  Survival: 7.5 days
Plasmodium cynomolgi [1]
  Activity: inactive
Plasmodium berghei [8]
  Survival: 2.1 days
Plasmodium berghei [9]
  Survival: 5.7 days
Plasmodium berghei [12]
  Activity: Active
Plasmodium berghei [13]
  Activity: Active
Plasmodium berghei [11]
  Survival: 8.9 days
Plasmodium cynomolgi [3]
  Activity: inactive

## COc1cc(NC(C)CCCN)c2ncccc2c1Oc1ccccc1.O.O=P(O)(O)O (configuration not stated)
Plasmodium berghei [7]
  Survival: 1.7 days
Plasmodium berghei [8]
  Survival: 0.3 days
Plasmodium berghei [9]
  Survival: 1.5 days
Plasmodium berghei [14]
  Survival: 9.9 days
Plasmodium berghei [10]
  Survival: 7.5 days
Plasmodium berghei [11]
  Survival: 5.1 days

## COc1cc(NC(C)CCCN)c2ncccc2c1 (configuration not stated) [PRIMAQUINE]
Plasmodium berghei [7]
  Survival: 9.4 days
Plasmodium cynomolgi [2]
  Activity: Active
Plasmodium berghei [8]
  Survival: 4 days
Plasmodium berghei [9]
  Survival: 5 days
Mus musculus [15]
  Activity: Toxic
Mus musculus [16]
  Activity: Toxic
Plasmodium cynomolgi [5]
  Activity: inactive
Mus musculus [17]
  Activity: Toxic
